# Measured values as given in PubChem BioAssay.
# Unmarked numbers belong to inactive results. Inconclusive results are not listed. Active and inactive are the calls of the source.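 The calls were made as follows, unless noted: active = cell viability at or below a set limit in both duplicate runs, the limit being the all-compound median minus 4 SD (cut at about 23% in these data, passing the limit was not always enough); inconclusive = no clear call, values can overlap the other calls; inactive = the rest.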
# Legend:
# [1] = OD615 S. cerevisiae growth inhibition, permissive medium, pilot counter-assay, permissive growth control for S. cerevisiae lifespan shortening project (AID 705;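 active = growth inhibition above 25% in both replicates, a cutoff set 3 SD above the mean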); conditions: OD615, 24 h, at 10 µM, stronger effect = higher value
# How it was run: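 Material: engineered DeaD yeast; compound dosing: one dose 10 µM, DMSO 0.25% final; measure: yeast growth inhibition indicated by reduced 24 h OD615; detection: OD615 turbidity read; incubation: cells pre-grown 4 h, then 24 h compound exposure, 30 °C humidified; medium: permissive synthetic complete medium with raffinose and galactose carbon sources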
# [2] = Restrictive medium S. cerevisiae growth inhibition, OD615, pilot screen of yeast lifespan reduction project, restrictive growth control (AID 706;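 active = growth inhibition above a set limit, 3 SD over mean compound inhibition, in both replicates, cut at about 43% in these data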;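 also: modified DeaD lifespan yeast strain shifted to restrictive glucose medium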); conditions: OD615, 48 h, at 10 µM, stronger effect = higher value
# How it was run: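 material = engineered S. cerevisiae DeaD strain | medium = glucose-based CSMM-D restrictive medium | times = 4 h pre-incubation, 48 h exposure at 30 °C | technique = OD615 absorbance reading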
# [3] = viability gain of MRP-1-high H69AR cells under doxorubicin, pilot screen, MRP-1 activator project, CellTiter-Glo, duplicate (AID 807;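 active = viability increase at or above a cutoff of the median across tested compounds plus 3 SD, cut at about 8.5% in these data, passing the limit was not always enough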;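 also: compound pretreatment 18-22 h then 72 h combined with doxorubicin; 0% = doxorubicin alone and 100% = vehicle without doxorubicin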); conditions: H69AR viability with doxorubicin, CellTiter-Glo luminescence; at 10 µM; stronger effect = higher value
# [4] = growth suppression of beta-catenin knockout HCT116, pilot screen, human colon tumor cells (AID 823); conditions: CellTiter-Glo, 60 h, at 10 µM, stronger effect = lower value;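 also: 0% = wells killed by 20 µM Hyamine and 100% = untreated DMSO cell wells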
# [5] = growth suppression of PTEN-deleted HCT116, pilot screen, cell-based, HCT116 clonal line, CellTiter-Glo (AID 824;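 active = viability at or below 27.92% in each of two runs, the all-compound median minus 4 SD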;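 also: 0% = 20 µM Hyamine control and 100% = vehicle cell control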); conditions: 60 h, at 10 µM, stronger effect = lower value
# [6] = inhibitors of the yeast RAM network, pilot screen, dse1pr::URA3 reporter, 5-FOA selection (AID 869;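 active = inhibition over a set limit, the all-compound mean plus 3 SD, in both replicate runs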;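 also: 0% = DMSO wells with no growth and 100% = 10 µM 1-NA-PP1 with full growth; RAM network block rescues cells from 5-FOA so hits raise OD615 growth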); conditions: S. cerevisiae dse1pr::URA3 5-FOA growth, OD615, 2 d; at 10 µM; stronger effect = higher value; strain carries analog-sensitive mutant Cbk1 kinase
# [7] = RAM signaling pathway blockade in yeast – S. cerevisiae, Pdr1DBD-CYC8 efflux-inhibited sensitized strain, primary screen (AID 1298;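 active = RAM network inhibition above 8.4% in each of two replicates, 3 SD over the compound average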;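 also: 0% = DMSO untreated cells without growth and 100% = 10 µM 1-NA-PP1 full growth; higher means more yeast growth rescued from 5-FOA killing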); conditions: S. cerevisiae cbk1-as DSE1-URA3 strain, 5-FOA growth OD615, 2 d; at 50 µM; stronger effect = higher value
Compound,growth inhibition [1] [%],growth inhibition [2] [%],viability increase [3] [%],viability [4] [%],viability [5],inhibition [6] [%],RAM network inhibition [7] [%]
Cc1occc1-c1nnc(SCCCC(=O)c2ccc(F)cc2)n1C,-1.02,3.81,0.66,74.4,87.4%,1.5,6.28
Cc1cccc(NS(=O)(=O)c2ccccc2)n1,-4.51,11.2,2.49,106,104%,0.75,0.26
COC(=O)c1ccsc1NC(=O)c1ccc(Cl)s1,-17.6,-27.1,-6.51,94.7,87.9%,3.58,5.89
CCc1ccc(C2CC(c3ccc(Cl)cc3)n3nc(N)nc3N2)cc1 (configuration not stated),3.64,17.7,1.85,101,90.4%,1.53,2.02
Clc1ccc(C2CC(c3cccs3)n3ncnc3N2)cc1Cl (configuration not stated),-2.88,29.1,-5.77,80.2,72.9%,0.94,-1.53
CCNC(=O)COc1ccc2ccccc2c1,-2.77,3.62,0.99,97.4,99.6%,1.06,1.53
O=C(O)CN(Cc1ccco1)S(=O)(=O)c1ccccc1,-15.2,-13,-1.97,95.7,98.3%,2.67,2.35
Cc1ccc(CCN2C(=O)CCC2(C)C(=O)NC2CCCC2)cc1 (configuration not stated),-7.04,-1.27,-4.22,97.5,100%,1.19,5.93
COCCN(CCOC)C(=O)c1cc2sc3ccccc3c2s1,-6.12,-4.95,0.72,92.4,90.4%,0.11,0.31
Cn1cnc2c1c(=O)n(Cc1ccccc1)c(=O)n2C,-14.8,-14.2,-1.66,106,97%,3.59,0.42
Cn1c(=O)oc2cc(S(=O)(=O)NC3CCCc4ccccc43)ccc21 (configuration not stated),-25.4,-11.4,-1.98,92.4,90.7%,3.1,6.28
Cn1c(C(=O)N2CCN(Cc3ccccc3)CC2)cc2c(=O)n(C)c3ccccc3c21,7.94,3.57,-4.21,74.8,74.8%,0.905,1.37
CCOc1ccc(N2CCCCn3c2nc2c3c(=O)[nH]c(=O)n2C)cc1,-21.9,-16.5,-1.1,97.8,98%,1.5,2.47
COc1ccc(-c2nc(CS(=O)CC(=O)NCc3cccnc3)c(C)o2)cc1OC (configuration not stated),-1.92,-2.94,-2.64,99.5,94.8%,1.42,0.68
Cc1cc(NC(=O)CSc2c(C)[nH]c3ccccc23)no1,-11.4,-4.25,-1.25,104,89.4%,0.94,4.64
COCCNS(=O)(=O)c1ccc(C2CNC(=O)C2)cc1 (configuration not stated),-7.18,-6.89,-1.08,110,104%,2.2,-1.51
CCCCC(=O)Nc1nc2c(OC)ccc(OC)c2s1,-5.01,1.46,-2.98,97.5,98.3%,0.87,3.86
Nc1nnc(CCc2ccccc2)s1,-1.91,8.1,0.12,96.2,98.9%,1.77,0.62

Compound,growth inhibition [1] [%],growth inhibition [2] [%],viability increase [3] [%],viability [4] [%],viability [5],inhibition [6] [%],RAM network inhibition [7] [%]
Cc1cccc2sc(NC(=O)CCNS(=O)(=O)c3cccc4nonc34)nc12,-11.1,-6.5,-5.31,86.1,80.7%,2.71,7.24
O=C(NC12CC3CC(CC(C3)C1)C2)c1cccnc1,-3.12,15.7,-0.51,104,97.7%,2.61,3.7
COc1ccc(-n2c(Cc3cccn3C)nnc2SCC(=O)N2CCOCC2)cc1,3.14,10.2,-1.11,103,96%,1.11,0.98
O=c1cnn(-c2ccccc2)c(-c2ccccc2)c1,-15.7,-5.25,-6.23,31.1,24% (active),2.04,1.25
CCOC(=O)C(C)Sc1nnc(Cc2cc(=O)[nH]c(=O)[nH]2)n1-c1cccc(OC)c1 (configuration not stated),-8.94,-10,0.04,101,96.9%,0.395,-1.47
CCCCCCC1C(C#N)=C(N)OC2=C1C(=O)CCC2 (configuration not stated),-12,-14.4,-2.64,101,92%,3.6,4.66
Cc1nnc(Nc2ccc3c(c2)OCO3)c2ccccc12,-10.6,-15.2,-3.25,92,91.7%,0.365,4.96
c1ccc(C2NCCn3cccc32)cc1 (configuration not stated),-8.84,-13.7,-2.82,99,98%,0.21,2.74
CC1=C(C)C(=O)N(CCC(=O)O)C1=O,-12.6,-20.3,-1.09,95.3,93.8%,1.52,3.32
N#Cc1ccc(CSCC(=O)O)cc1,-10.3,-2.01,1.1,97.4,107%,2.8,4.42
COC(=O)CSC1=C(C#N)C(c2ccc(C(C)C)cc2)CC(=O)N1 (configuration not stated),-0.135,-3.29,0.86,89.8,89.3%,3.04,4.09
Cc1cccc(N2CCN(C(=O)C3CCCN(S(=O)(=O)c4cccc5cccnc45)C3)CC2)c1C (configuration not stated),-6.73,12.1,-4.58,30.5,35.8%,1.32,1
CCCCC(=O)Nc1ncc2c(n1)CC(C)(C)CC2=O,-7.95,-5.04,-2.35,96.1,98.2%,2.94,1.03
CCOC(=O)N1CCC(N2C(=O)c3ccc(C(=O)NCc4ccc(F)cc4)cc3C2=O)CC1,-0.31,-4.59,-1.21,98.1,100%,3.25,8.97
COc1ccc(CC(=O)Nc2c3c(nn2C(C)(C)C)CS(=O)C3)cc1 (configuration not stated),-13.6,-4.57,-0.14,109,101%,1.24,0.63
COCCN1C(=O)c2oc3ccccc3c(=O)c2C1c1cccc(O)c1 (configuration not stated),-7,-8.97,-0.6,107,94.3%,1.1,2.85
COc1ccc(C2C(C(=O)Nc3cc(C)on3)c3ccccc3C(=O)N2C)cc1 (configuration not stated),2.9,-2.79,-1.73,101,101%,1.46,0.37
COC(=O)C1=C(C)NC(=O)NC1c1cn(-c2ccccc2)nc1-c1cccs1 (configuration not stated),1.5,7.83,-1.94,85.6,82.4%,2.37,5.72
